Published values of several laboratories.
Compare with care: the assays were run in different laboratories.
Target: RAC-gamma serine/threonine-protein kinase (AKT3, Homo sapiens, UniProt Q9Y243)

For C[C@@H]1CCN(C(=O)CC#N)C[C@@H]1N(C)c1ncnc2[nH]ccc12, the remaining signal was 85.8% (cell-free assay; inhibitor; 0.5 µM).
The inhibition of CN1CC(Oc2cnc(C#N)cc2-c2ccn3nc(NC(=O)C4CC4)cc3c2)C1 is reported as 7% (enzyme activity; inhibitor; 1 µM).
CC(=O)N1CCC(c2ccc(C(=O)NC3=NCCN3)cc2C(F)(F)F)CC1 gave a remaining binding of 100% (cell-free assay; competition with immobilised ligand; 1 µM).
Nc1ncnc2occ(-c3ccc(NC(=O)Nc4cc(C(F)(F)F)ccc4F)cc3)c12 gave a remaining signal of 85% (cell-free assay; inhibitor; 20 µM).
With CO[C@@H](C)c1c(Nc2ccc([C@H](N(C)C(=O)C3CCS(=O)(=O)CC3)C(F)(F)F)cc2)cnc2cc(Cl)nn12 the remaining binding was 100% (cell-free assay; competition with immobilised ligand; 1 µM).
With Cn1c2c(c3ccc(Cl)c(Cl)c31)C(C#N)C1(CCN(C(=O)OC(C)(C)C)CC1)NC2=O (racemic) the ΔTm was -0.1 °C (thermal stability; DSF; 10 µM).
The remaining activity of Cc1cnc(NC2CCOCC2)nc1-n1cnc(C(=O)NC(CN)c2cc(F)cc(Cl)c2)c1 (stereo not shown) is reported as 78% (enzyme activity; inhibitor; radiometric; 1 µM).
COc1cc2ncnc(Nc3ccc(Oc4ccccc4)cc3C)c2cc1OC gave an inhibition of 6% (enzyme activity; inhibitor; 1 µM).
CS(=O)(=O)N1CCCC(NC(=O)[C@H](CCC2CCCCC2)NC(=O)c2ccc(CNC(=O)c3cnc4ccccn34)cc2)C1 (stereo partly shown) gave a remaining binding of 100% (cell-free assay; competition with immobilised ligand; 0.1 µM).
CNC(=O)c1cc(Oc2ccc(NC(=O)Nc3ccc(Cl)c(C(F)(F)F)c3)cc2)ccn1 gave an inhibition of -4% (enzyme activity; inhibitor; 0.3 µM).
With Cc1ccc(NC(=O)c2ccc(CN3CCN(C)CC3)cc2)cc1Nc1nc(-c2cccnc2)cs1 the remaining signal was 102% (cell-free assay; 0.5 µM).
For Cn1c2c(c3ccc(Cl)c(Cl)c31)C(C#N)C1(CCOCC1)NC2=O (stereo not shown), the ΔTm was -0.1 °C (thermal stability; DSF; 10 µM).
For Cc1c(NC(=O)c2cc(C(N)=O)nc3cc(F)ccc23)c(C(F)(F)F)nn1Cc1ccc(C#N)cc1, the remaining binding was 81% (cell-free assay; competition with immobilised ligand; 1 µM).
CC/C(=N\NC(=O)NCc1cccc(O)c1)c1ccc(O)c(C)c1O gave an inhibition of 22.8% (enzyme activity; inhibitor; 0.1 µM).
O=C(Nc1cnn(-c2csc(C(=O)NC3COC3)c2)c1)Nc1ccccc1Cl gave a remaining activity of 87.3% (enzyme activity; inhibitor; 5 µM).
The ΔTm of Cn1c2c(c3ccc(Cl)c(Cl)c31)C(C#N)C1(CCCC1)NC2=O (stereo not shown) is reported as -0.1 °C (thermal stability; DSF; 10 µM).
For O=C(N1CCS(=O)(=O)CC1)N1C[C@H](c2ccc(OC(F)(F)F)cc2)C[C@H](c2nc(C3CC3)no2)C1, the remaining binding was 100% (cell-free assay; competition with immobilised ligand; 1 µM).
Cn1c2c(c3ccc(Cl)c(Cl)c31)C(C#N)C(C)(C)NC2=O (stereo not shown) gave a ΔTm of -0.2 °C (thermal stability; DSF; 10 µM).
The inhibition of CNc1cccc2cc(C(=O)Nc3ccc(C(=O)O)cc3)c(=O)[nH]c12 is reported as 5.8% (enzyme activity; inhibitor; 10 µM).
Cc1ccc(Nc2nccc(N(C)c3ccc4c(C)n(C)nc4c3)n2)cc1S(N)(=O)=O gave a remaining activity of 93.3% (enzyme activity; inhibitor; 0.5 µM).
For Cc1ccc(C(=O)Nc2ccc(CN3CCN(C)CC3)c(C(F)(F)F)c2)cc1C#Cc1cnc2cccnn12, the remaining activity was 100% (enzyme activity; inhibitor; 23.5 nM).
The remaining binding of O=c1nc(-c2ccccn2)sc2ccccc12 is reported as 100% (binding; competition with immobilised ligand; 1 µM).
For CCC1(CC)NC(=O)c2c(c3ccc(Cl)c(Cl)c3n2C)C1C#N (stereo not shown), the ΔTm was 0.1 °C (thermal stability; DSF; 10 µM).
Cn1nc(C(F)(F)F)cc1-c1cnc(N2CCc3cc(S(=O)(=O)Nc4c(F)cc(Cl)cc4F)cc(N4CCCC4=O)c32)nc1 gave a remaining binding of 84% (cell-free assay; competition with immobilised ligand; 1 µM).
The ΔTm of Cn1c2c(Cl)c(Cl)ccc2c2cc[nH]c(=O)c21 is reported as 0 °C (thermal stability; DSF; 10 µM).
FC(F)(F)c1ccc2c(c1)nc(-c1cccnc1)n2C1CC1 gave a remaining binding of 100% (cell-free assay; competition with immobilised ligand; 1 µM).
COc1cc(Nc2c(C#N)cnc3cc(OCCCN4CCN(C)CC4)c(OC)cc23)c(Cl)cc1Cl gave a remaining signal of 90.7% (cell-free assay; 0.5 µM).
The remaining activity of CCCOc1ccc(OC)c(F)c1C(=O)c1ccc(C(=O)N[C@@H]2CNC[C@H]2NC(=O)c2ccc3[nH]ncc3c2)cc1 is reported as 97% (enzyme activity; inhibitor; 50 nM).
CCN1CCC2(CC1)NC(=O)c1c(c3ccc(Cl)c(Cl)c3n1C)C2C#N (racemic) has a ΔTm of -0.2 °C (thermal stability; DSF; 10 µM).
For CC(C)(C)c1nc(-c2cccc(NS(=O)(=O)c3c(F)cccc3F)c2F)c(-c2ccnc(N)n2)s1, the remaining activity was 80% (enzyme activity; inhibitor; radiometric; 1 µM).
With CCCS(=O)(=O)Nc1ccc(F)c(C(=O)c2c[nH]c3ncc(-c4ccc(Cl)cc4)cc23)c1F the inhibition was less than 10% (enzyme activity; inhibitor; 1 µM).
